From ChEMBL document CHEMBL1133481, “Resistance-modifying agents. 8. Inhibition of O(6)-alkylguanine-DNA alkyltransferase by O(6)-alkenyl-, O(6)-cycloalkenyl-, and O(6)-(2-oxoalkyl)guanines and potentiation of temozolomide cytotoxicity in vitro by O(6)-(1-cyclopentenylmethyl)guanine” (J Med Chem, 2000)
Residue numbers refer to the chain shown, from its start. “And” between values parts separate entries of the source, which are not always exact repeats. Equal entries are not always repeated.

Key:
[1] = target: T1, Methylated-DNA--protein-cysteine methyltransferase (Homo sapiens, UniProt P16455); experiment: concentration required to reduce AGT activity to 50% of control rate in HT-29 cell extract.; format: cell-based
T1 sequence (P16455 whole entry): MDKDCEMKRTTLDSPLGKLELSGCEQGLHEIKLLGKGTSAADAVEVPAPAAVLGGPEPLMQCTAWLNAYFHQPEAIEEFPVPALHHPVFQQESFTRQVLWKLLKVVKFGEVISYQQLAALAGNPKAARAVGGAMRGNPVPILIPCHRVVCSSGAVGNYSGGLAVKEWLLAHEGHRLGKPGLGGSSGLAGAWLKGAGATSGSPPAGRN
Outline: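 HT29 cell extract AGT assay; IC50 is the inhibitor concentration reducing AGT activity to 50% of the control rate.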

[2] = target: T2, Methylated-DNA--protein-cysteine methyltransferase (Homo sapiens) (UniProt P16455); experiment: Percent of AGT inactivation in HT-29 cell extract at 1 mM concentration.
T2 sequence (whole entry): T1 sequence (P16455 whole entry)

[3] = target: T2, Methylated-DNA--protein-cysteine methyltransferase (Homo sapiens); experiment: Percent AGT inactivation in HT-29 cell extract at 1 mM; format: cell-based
[4] = target: T1, Methylated-DNA--protein-cysteine methyltransferase; experiment: concentration required to reduce AGT activity to 50% of control rate in intact HT-29 human colorectal carcinoma cells; format: cell-based
Outline: (§1)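 HT29 cells were grown 3 days in EMEM with 10% FCS, then exposed for 4 h to inactivator in serum-free EMEM (DMSO final 1% or 0.1%). Cells were trypsinized, washed and counted by trypan blue; pellets of 10⁷ cells were homogenized in Tris-HCl pH 8.3 buffer with EDTA, DTT and 200 mM NaCl. AGT activity was assayed in the extracts, and the concentration depleting whole-cell AGT activity by 50% was calculated.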

[5] = target: T1, Methylated-DNA--protein-cysteine methyltransferase; experiment: Inhibition of AGT activity to 50% of control rate in HT-29 cell extract; format: cell-free
[6] = target: T1, Methylated-DNA--protein-cysteine methyltransferase; experiment: (§2) concentration required to reduce AGT activity to 50% of control rate in intact HT-29 human colorectal carcinoma cells.; format: cell-based; outline: as §1
[7] = test system: COLO 205; experiment: Cytotoxicity of compound in COLO 205 cell line; format: functional, cell-based; details: Homo sapiens
Outline: (§3)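 Colony-forming assay: exponentially growing cells were preincubated 1 h with 10 µM AGT inactivator (0.1% DMSO), then given temozolomide 0–1000 µM final (1% DMSO) for 4 h at 37 °C. Cells were then plated: HT29 on plastic, Colo205 in 0.15% agarose, with inactivator kept at 10 µM. After about 2 weeks, colonies were stained (crystal violet for HT29, MTT for Colo205) and counted. Temozolomide IC50 is mean ± SD of 3 independent experiments.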

[8] = test system: HT-29; experiment: Cytotoxicity of compound in HT-29 cell line; format: functional, cell-based; details: Homo sapiens; outline: as §3
[9] = test system: HT-29; experiment: Level of AGT activity in HT-29 cell line; format: functional, cell-based; details: Homo sapiens
[10] = test system: COLO 205; experiment: Level of AGT activity in COLO 205 cell line; format: functional, cell-based; details: Homo sapiens
[11] = target: T1, Methylated-DNA--protein-cysteine methyltransferase; experiment: as §2; format: cell-based; outline: as §1; remark: listed apart in the source
[12] = test system: T3, Methylated-DNA--protein-cysteine methyltransferase (Homo sapiens), P16455 [G160R]
T3 sequence (whole entry): T1 sequence (P16455 whole entry) with G160R

[13] = target: T2, Methylated-DNA--protein-cysteine methyltransferase (Homo sapiens); experiment: Compound was evaluated for inactivation of 156A mutant AGT
Outline: (§4)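 Recombinant wild-type or mutant (P140K, Y158H, G160R, G156A) AGT, made in E. coli with an N-terminal His6 tag and purified by metal affinity, was preincubated with inhibitor for 30 min at 37 °C in 50 mM Tris-HCl pH 7.5, 0.1 mM EDTA, 5 mM DTT and hemocyanin. Residual activity was measured over a further 30 min with methylated DNA substrate. ED50 was read from a plot of % activity lost against inhibitor amount, with a maximum of […] inhibitor.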

[14] = test system: T4, Methylated-DNA--protein-cysteine methyltransferase (Homo sapiens), P16455 [P140K]
T4 sequence (whole entry): T1 sequence (P16455 whole entry) with P140K

[15] = test system: T5, Methylated-DNA--protein-cysteine methyltransferase (Homo sapiens), P16455 [Y158H]; experiment: Compound was evaluated for inactivation of Y158H mutant AGT; outline: as §4
T5 sequence (whole entry): T1 sequence (P16455 whole entry) with Y158H

[16] = target: T2, Methylated-DNA--protein-cysteine methyltransferase (Homo sapiens); experiment: Compound was evaluated for inactivation of Wild type AGT; outline: as §4
[17] = test system: T3, Methylated-DNA--protein-cysteine methyltransferase (Homo sapiens), P16455 [G160R]; experiment: Compound was evaluated for inactivation of G160R mutant AGT; outline: as §4
[18] = test system: T4, Methylated-DNA--protein-cysteine methyltransferase (Homo sapiens), P16455 [P140K]; experiment: Compound was evaluated for inactivation of P140K mutant AGT; outline: as §4

Compound `Nc1nc(OCC2CCC2)c2[nH]cnc2n1` has an IC50 [1] greater than 1 mM and an Inactivation [2] of 34%.
`CC(C)C1(COc2nc(N)nc3[nH]cnc23)OCCO1` was tested, and the Inactivation [3] was 54%.
`Nc1nc(OCC2=CCCC2)c2[nH]cnc2n1` showed an IC50 [4] of 0.2 µM and an IC50 [5] of 0.39 µM.
`CC/C=C\CCOc1[nH]c(N)nc2ncnc1-2` showed an IC50 [1] greater than 1 mM and an Inactivation [2] of 32%.
In the case of `CC(=O)COc1nc(N)nc2[nH]cnc12`, the IC50 [6] is reported as 95 µM and 119 µM and the IC50 [5] is reported as 192 µM.
With `CC(C)C(=O)COc1nc(N)nc2nc[nH]c12` the IC50 [1] was greater than 1 mM and the Inactivation [2] was 31%.
Work on `Nc1nc(Oc2cccs2)c2[nH]cnc2n1` yielded an IC50 [5] of 0.003 µM.
With `CCOc1nc(N)nc2[nH]cnc12` the Inactivation [3] was 0%.
For `CCCCOc1nc(N)nc2[nH]cnc12`, the IC50 [5] was 493 µM.
In the case of `Nc1nc(OCC2CC=CCC2)c2[nH]cnc2n1` (stereo not drawn), the IC50 [1] is reported as greater than 1 mM and the Inactivation [2] is reported as 32%.
`Nc1nc(OCC2CCCCC2)c2nc[nH]c2n1` gave an IC50 [1] greater than 1 mM and an Inactivation [3] of 0%.
For `CCCOc1nc(N)nc2[nH]cnc12`, the Inactivation [2] was 24%.
`CCC(COc1nc(N)nc2[nH]cnc12)(OC)OC` showed an Inactivation [3] of 0% and an IC50 [5] greater than 1000 µM.
For `Cn1nnc2c(C(N)=O)ncn2c1=O` [TEMOZOLOMIDE], the IC50 [7] was 343 µM, the IC50 [8] was 951 µM and the Level [9] was 908 fM/mg. It also gave a Level [10] of 1160 fM/mg.
Work on `C=C(C)[C@H]1CC=C(COc2nc(N)nc3[nH]cnc23)CC1` yielded an IC50 [5] of 2.6 µM.
In the case of `CC(C)CCOc1nc(N)nc2[nH]cnc12`, the Inactivation [2] is reported as 24%.
For `CC1(C)OCC(COc2nc(N)nc3[nH]cnc23)O1` (stereo not drawn), the Inactivation [3] was 0% and the IC50 [5] was greater than 1000 µM.
Work on `CC(C)CCOc1nc(N)nc2nc[nH]c12` yielded an IC50 [1] greater than 1 mM.
`CCOC(C)(COc1nc(N)nc2[nH]cnc12)OCC` showed an Inactivation [3] of 0% and an IC50 [5] greater than 1000 µM.
In the case of `C=CCOc1nc(N)nc2nc[nH]c12`, the IC50 [6] is reported as 2.7 µM, the IC50 [11] is reported as 5.1 µM and the IC50 [5] is reported as 8.5 µM.
In the case of `COc1nc(N)nc2nc[nH]c12` [METHYLGUANINE], the IC50 [4] is reported as 248 µM and the IC50 [5] is reported as 428 µM.
`Nc1nc(OCC2=CCCCC2)c2[nH]cnc2n1` gave an IC50 [5] of 1.6 µM.
Work on `Nc1nc(OCC(=O)c2ccccc2)c2[nH]cnc2n1` yielded an IC50 [1] greater than 1 mM and an Inactivation [3] of 0%.
`CCC(=O)COc1nc(N)nc2nc[nH]c12` was tested, and the IC50 [6] was 94.5 µM and 93.2 µM and the IC50 [5] was 151 µM.
`Nc1nc(OCC2=CCC2)c2[nH]cnc2n1` gave an IC50 [5] of 0.55 µM.
`C#CCOc1nc(N)nc2nc[nH]c12` was tested, and the IC50 [6] was 11.5 µM and 11.9 µM and the IC50 [5] was 20 µM.
With `C=C(COc1nc(N)nc2nc[nH]c12)c1ccccc1` the IC50 [6] was 37.5 µM and 39.6 µM and the IC50 [5] was 77 µM.
`C=C(CC)COc1nc(N)nc2[nH]cnc12` was tested, and the IC50 [5] was 16 µM.
For `C=C(C)COc1nc(N)nc2nc[nH]c12`, the IC50 [6] was 13.5 µM and 9.9 µM and the IC50 [5] was 25 µM.
`CCCCCCOc1[nH]c(N)nc2ncnc1-2` gave an IC50 [5] of 554 µM.
`CCOc1nc(N)nc2nc[nH]c12` was tested, and the IC50 [5] was greater than 1000 µM.
With `COC(COc1[nH]c(N)nc2ncnc1-2)(OC)c1ccccc1` the Inactivation [3] was 0%.
`CCCOc1nc(N)nc2nc[nH]c12` was tested, and the IC50 [1] was greater than 1 mM.
For `C=C(COc1nc(N)nc2[nH]cnc12)C(C)C`, the IC50 [1] was greater than 1 mM and the Inactivation [2] was 22%.
In the case of `C=CCCCCOc1nc(N)nc2[nH]cnc12`, the Inactivation [3] is reported as 65%.
Work on `Cn1nnc2c(C(N)=O)ncn2c1=O.Nc1nc(OCc2ccccc2)c2[nH]cnc2n1` yielded an IC50 [7] of 14 µM and an IC50 [8] of 86 µM.
`CCCCCCCOc1nc(N)nc2[nH]cnc12` showed an Inactivation [3] of 10% and an IC50 [5] greater than 100 µM.
`CC/C=C/CCOc1nc(N)nc2[nH]cnc12` showed an Inactivation [3] of 88%.
`Nc1nc(OCc2ccccc2)c2nc[nH]c2n1` showed an ED50 [12] of 4.7 µM, an ED50 [13] of 60 µM and an ED50 [14] greater than 1500 µM. It also gave an ED50 [15] of 620 µM.
`COC(COc1nc(N)nc2nc[nH]c12)(OC)c1ccccc1` gave an IC50 [5] greater than 1000 µM.
Work on `Nc1nc(OCC2=CCCC2)c2nc[nH]c2n1` yielded an ED50 [16] of 0.3 µM, an ED50 [13] of 113 µM and an ED50 [17] of 13 µM. It also gave an ED50 [15] of 1500 µM and an ED50 [18] greater than 1500 µM.
`Cn1nnc2c(C(N)=O)ncn2c1=O.Nc1nc(OCC2=CCCC2)c2[nH]cnc2n1` showed an IC50 [7] of 36 µM and an IC50 [8] of 299 µM.
`CCCCCOc1nc(N)nc2[nH]cnc12` showed an IC50 [5] of 1010 µM.
With `Nc1nc(OCC2CCCC2)c2nc[nH]c2n1` the IC50 [1] was greater than 1 mM and the Inactivation [2] was 0%.
`Nc1nc(OCCc2ccccc2)c2nc[nH]c2n1` gave an IC50 [5] of 548 µM.
